Data: ChEMBL document CHEMBL3124904, “Second-generation derivatives of the eukaryotic translation initiation inhibitor pateamine A targeting eIF4A as potential anticancer agents” (Bioorg Med Chem, 2014)
Active and inactive are the calls of the source. The rule behind the calls is not given here.

What was measured:
Oryctolagus cuniculus [1] = species: Oryctolagus cuniculus; test: Inhibition of cap-independent HCV-IRES-induced translation in rabbit reticulocyte lysate at 500 nM after 1.5 hrs by luciferase reporter gene assay; assay type: functional
Outline: (§1)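 Capped bicistronic reporter mRNA: cap-dependent firefly luciferase first cistron, HCV IRES-driven Renilla second cistron. Transcribed in vitro with SP6 from the BamHI-linearised plasmid. 200 ng RNA translated in rabbit reticulocyte lysate with 70 mM KCl, 2 mM DTT, RNasin and compound in DMSO (5% v/v final), 30 °C for 1.5 h. Dual luciferase readout. Duplicates, 4 independent assays, mean IC50 by curve fit.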

Jurkat [2] = test: Antiproliferative activity against human Jurkat T cells up to 10^4 nM after 72 hrs by MTT assay; assay type: functional, cell-based
Outline: (§2)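 HeLa and SK-MEL2 grown in DMEM, Jurkat in RPMI 1640, each with 10% FBS and penicillin-streptomycin, at 37 °C and 5% CO2. Adherent cells seeded at 2000/well and left to recover overnight; Jurkat seeded at 5000/well with no recovery. Compound added in DMSO (0.1% final), then 72 h incubation and MTT readout.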

SK-MEL-2 [3] = test: Antiproliferative activity against human SK-MEL-2 cells up to 10^4 nM after 72 hrs by MTT assay in presence of 10% FBS; assay type: functional, cell-based; outline: as §2
HeLa [4] = test: Antiproliferative activity against human HeLa cells up to 500 nM after 72 hrs by MTT assay; assay type: functional, cell-based; outline: as §2
Jurkat [5] = test: Immunosuppressive activity in human Jurkat T cells assessed as inhibition of IL-2 transcription; assay type: functional, cell-based
[6] = Antiproliferative activity against BAEC assessed as DNA synthesis level after 24 hrs by thymidine incorporation assay; conditions: Bos taurus
Outline: (§3)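 Cells kept at 37 °C, 5% CO2 with penicillin-streptomycin and 10% FBS. Adherent lines seeded at 2000 cells/well and left to recover overnight; Jurkat seeded at 5000 cells/well with no recovery period. Compound added in DMSO (0.1% final, vehicle-only control) at 0.001–100 nM over 10 wells. DNA synthesis read out after 24 h. Mean IC50 from at least 3 independent assays.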

[7] = Antiproliferative activity against human Jurkat T cells assessed as DNA synthesis level after 24 hrs by thymidine incorporation assay; assay type: functional, cell-based; outline: as §3
HaCaT = test: Antiproliferative activity against human HaCaT cells assessed as DNA synthesis level after 24 hrs by thymidine incorporation assay; assay type: functional, cell-based; outline: as §3
RKO = test: Antiproliferative activity against human RKO cells assessed as DNA synthesis level after 24 hrs by thymidine incorporation assay; assay type: functional, cell-based; outline: as §3
HeLa [8] = test: Antiproliferative activity against human HeLa cells assessed as DNA synthesis level after 24 hrs by thymidine incorporation assay; assay type: functional, cell-based; outline: as §3
SK-MEL-2 [9] = test: Antiproliferative activity against human SK-MEL-2 cells after 72 hrs by MTT assay in presence of 10% FBS; assay type: functional, cell-based; conditions: SK-MEL-2, 72 h; outline: as §2
[10] = Antiproliferative activity against human Jurkat T cells after 72 hrs by MTT assay; assay type: functional, cell-based; outline: as §2
Oryctolagus cuniculus [11] = species: Oryctolagus cuniculus; test: Binding affinity to eIF4A1/2 in rabbit reticulocyte lysate assessed as inhibition of cap-dependent translation up to 500 nM after 1.5 hrs by dual luciferase reporter gene assay; outline: as §1
[12] = Half life in RPMI media at 10 uM by HPLC analysis; assay type: physicochemical
Outline: (§4)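 Compound added from DMSO stock to pre-heated RPMI 1640 (1.8 mL) plus 0.2 mL human AB male serum or FBS, or to 2 mL RPMI alone, at final 1 or 10 μM. Samples analysed by HPLC at pH 9.5 (formic acid/ammonia in acetonitrile/water), with conversion taken from the substrate/internal standard peak ratio. Run in triplicate; half-lives ± SD.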

[13] = Half life in RPMI media at 10 uM by HPLC analysis in presence of fetal bovine serum; assay type: ADME; conditions: cattle; outline: as §4
[14] = Half life in RPMI media at 10 uM by HPLC analysis in presence of human blood serum; assay type: ADME; outline: as §4
[15] = Selectivity ratio of IC50 for MEF to IC50 for human Jurkat T cells; assay type: cell-based; conditions: mouse (MEF) and human (Jurkat T cells), read-out: Ratio IC50
[16] = Selectivity ratio of IC50 for MEF to IC50 for human SK-MEL-2 cells; assay type: cell-based; conditions: mouse (MEF) and human (SK-MEL-2 cells), MEF and SK-MEL-2 cells; read-out: Ratio IC50
MEF = test: Antiproliferative activity against MEF after 72 hrs by MTT assay; assay type: cell-based; conditions: Mus musculus
[17] = Selectivity ratio of IC50 for MEF to IC50 for human HeLa cells; assay type: cell-based; conditions: mouse (MEF) and human (HeLa cells), read-out: Ratio IC50
SK-MEL-2 [18] = test: Antiproliferative activity against human SK-MEL-2 cells after 72 hrs by MTT assay in presence of 5% FBS; assay type: functional, cell-based; conditions: SK-MEL-2, 72 h
Outline: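 SK-MEL2 grown with reduced serum (5% FBS) to slow proliferation. Compounds added in DMSO (0.1% final), followed by a 72 h MTT proliferation assay.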

[19] = Dissociation constant, pKa of the compound; assay type: physicochemical
SK-MEL-2 [20] = test: Selectivity ratio of IC50 for human SK-MEL-2 cells in presence of 5% FBS to IC50 for human SK-MEL-2 cells in presence of 10% FBS; assay type: functional
[21] = Binding affinity to eIF4A1/2 in rabbit reticulocyte lysate assessed as inhibition of cap-dependent translation after 1.5 hrs by dual luciferase reporter gene assay; set-up: species or system Oryctolagus cuniculus; outline: as §1
HeLa [22] = test: Antiproliferative activity against human HeLa cells after 72 hrs by MTT assay; assay type: functional, cell-based; outline: as §2

SMILES	inhibition (Oryctolagus cuniculus [1])	Activity (Jurkat [2])	Activity (HeLa [4])	IC50 (Jurkat [5]) [nM]	IC50 [6] [nM]	IC50 (HaCaT) [nM]	IC50 (RKO) [nM]	IC50 (HeLa [8]) [nM]	IC50 (SK-MEL-2 [9]) [nM]	also measured
CC(/C=C/C=C/CO)=C\[C@@H]1Cc2nc(cs2)CCCCC(=O)O[C@@H](C)C/C(C)=C/C#CC(=O)O1	inactive	inactive	inactive							Activity (SK-MEL-2 [3]): inactive
COC/C=C/C=C/C(C)=C/[C@@H]1Cc2nc(cs2)CCCCC(=O)O[C@@H](C)C/C(C)=C/C#CC(=O)O1	inactive	inactive	inactive							Activity (SK-MEL-2 [3]): inactive
CC(/C=C/C(C)=C/[C@@H]1Cc2nc(cs2)[C@@H](C)C[C@@H](N)CC(=O)O[C@@H](C)C/C(C)=C/C=C\C(=O)O1)=C\CN(C)C [PATEAMINE A]				4	0.5	0.42	0.38	0.72		IC50 [7]: 0.6 nM
CC(/C=C/C(C)=C/[C@@H]1Cc2nc(cs2)[C@@H](C)C[C@@H](NC(=O)c2ccccc2)CC(=O)O[C@@H](C)C/C(C)=C/C=C\C(=O)O1)=C\CN(C)C				15	12.8	3.4	4.2	16.1		IC50 [7]: 11.6 nM
CC(/C=C/C(C)=C/[C@@H]1Cc2nc(cs2)CCCCC(=O)O[C@@H](C)C/C(C)=C/C#CC(=O)O1)=C\CN1CCOCC1	inactive	inactive	inactive						> 5000	
COCCC/C=C/C(C)=C/[C@@H]1Cc2nc(cs2)CCCCC(=O)O[C@@H](C)C/C(C)=C/C#CC(=O)O1	inactive		inactive							IC50 [10]: > 10000 nM; Activity (SK-MEL-2 [3]): inactive
CC(/C=C/CCCO)=C\[C@@H]1Cc2nc(cs2)[C@@H](C)C[C@@H](NC(=O)OC(C)(C)C)CC(=O)O[C@@H](C)C/C(C)=C/C#CC(=O)O1				340	> 20	> 100	> 100	> 100		
CC(/C=C/C(C)=C/[C@@H]1Cc2nc(cs2)[C@@H](C)C[C@@H](NC(=O)C(F)(F)F)CC(=O)O[C@@H](C)C/C(C)=C/C=C\C(=O)O1)=C\CN(C)C				300		> 100	> 100	> 100		
COC/C=C/C=C/C(C)=C/[C@@H]1Cc2nc(cs2)CCCCC(=O)O[C@@H](C)C/C(C)=C/C=C\C(=O)O1	inactive	inactive	inactive						> 5000	inhibition (Oryctolagus cuniculus [11]): inactive
CC(/C=C/CCCO)=C\[C@@H]1Cc2nc(cs2)CCCCC(=O)O[C@@H](C)C/C(C)=C/C=C\C(=O)O1	inactive		inactive						> 5000	inhibition (Oryctolagus cuniculus [11]): inactive; IC50 [10]: > 5000 nM
COCCC/C=C/C(C)=C/[C@@H]1Cc2nc(cs2)[C@@H](C)C[C@@H](NC(=O)OC(C)(C)C)CC(=O)O[C@@H](C)C/C(C)=C/C#CC(=O)O1				55	> 20	> 100	> 100	> 100		
CC(/C=C/C(C)=C/[C@@H]1Cc2nc(cs2)CCCCC(=O)O[C@@H](C)C/C(C)=C/C=C\C(=O)O1)=C\CN1CCCC1	inactive								27	t1/2 [12]: 3.87 h; t1/2 [13]: 14.8 h; t1/2 [14]: 11.7 h; selectivity ratio [15]: 4; selectivity ratio [16]: 4; IC50 (MEF): > 100 nM; selectivity ratio [17]: 4; IC50 (SK-MEL-2 [18]): 154 nM; pKa [19]: 11; Ratio IC50 (SK-MEL-2 [20]): 6; IC50 [21]: 54.8 nM; IC50 [10]: 25 nM; IC50 (HeLa [22]): 23 nM
